Target: 20S proteasome (Homo sapiens, UniProt P28072+P28074+Q99436)
Test: Proteasome-Glo luminescent assay in MCF-7 cells
Type: cell-based
Settings: MCF7, read-out: % Inhibition of 20S Proteasome / 20 μg/mL
Outline: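 MCF-7 cells grown at 37°C, 5% CO2 in RPMI 1640 with 10% FBS, penicillin and streptomycin. Log-phase cells trypsinized, washed extensively, seeded at 7,500/well, incubated overnight. Test compound added in DMSO (final 0.2%), 2 h at 37°C. Luminescent read-out of proteasome chymotrypsin-like, trypsin-like or caspase-like activity. % inhibition versus solvent control. Bortezomib (5, 25 nM) was the positive control.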

inhibition at 20 µg/mL [%]	SMILES
1	COC(=O)c1cccc(O)c1C(=O)c1c(O)cc(C)cc1O [compound 1, moniliphenone]
58	COC(=O)[C@]12Oc3c(c(O)cc4c3[C@@H]3C=C[C@]5(C4)C(=C(O)c4c(O)cc(C)cc4[C@@H]5OC(C)=O)C3=O)C(=O)[C@]1(O)C(=O)C=C[C@@H]2O [compound 2, acremoxanthone D]
